In ChEMBL document CHEMBL3877250, “Design, synthesis, and biological evaluation of (2E)-(2-oxo-1, 2-dihydro-3H-indol-3-ylidene)acetate derivatives as anti-proliferative agents through ROS-induced cell apoptosis” (Eur J Med Chem, 2016):

Key:
[1] = Cytotoxicity against human SK-BR-3 cells assessed as growth inhibition at 20 uM after 72 hrs by CCK-8 assay; format: functional; conditions: SK-BR-3, 72 h, read-out: GI
In short: (§1)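 Cells kept in RPMI 1640 with 10% heat-inactivated fetal calf serum and 1% streptomycin/penicillin at 37 °C, 5% CO2. After compound exposure, CCK-8 was added and cells were incubated 4 h at 37 °C, then absorbance was read at 450 nm. Viability is relative to untreated cells (100%). IC50 comes from nonlinear regression, mean of three separate determinations. Single-concentration screen at 20 µM.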

[2] = Cytotoxicity against human MDA-MB-231 cells assessed as growth inhibition at 20 uM after 72 hrs by CCK-8 assay; format: functional; conditions: MDA-MB-231, 72 h, read-out: GI; in short: as §1
[3] = Cytotoxicity against human HCT116 cells assessed as growth inhibition at 20 uM after 72 hrs by CCK-8 assay; format: functional; conditions: HCT-116, 72 h, read-out: GI; in short: as §1
[4] = Cytotoxicity against human SW480 cells assessed as growth inhibition at 20 uM after 72 hrs by CCK-8 assay; format: functional; conditions: SW480, 72 h, read-out: GI; in short: as §1
[5] = Cytotoxicity against human OVCAR3 cells assessed as growth inhibition at 20 uM after 72 hrs by CCK-8 assay; format: functional; conditions: OVCAR-3, 72 h, read-out: GI; in short: as §1
[6] = Cytotoxicity against human HL60 cells assessed as growth inhibition at 20 uM after 72 hrs by CCK-8 assay; format: functional; conditions: HL-60, 72 h, read-out: GI; in short: as §1
[7] = Cytotoxicity against human Saos2 cells assessed as growth inhibition at 20 uM after 72 hrs by CCK-8 assay; format: functional; conditions: SAOS-2, 72 h, read-out: GI; in short: as §1
[8] = Antitumor activity against human HepG2 cells assessed as growth inhibition at 20 uM after 72 hrs by CCK-8 assay; format: functional; conditions: HepG2, 72 h, read-out: GI; in short: as §1
[9] = Cytotoxicity against human L02 cells assessed as growth inhibition at 20 uM after 72 hrs by CCK-8 assay; format: toxicity, cell-based; conditions: read-out: GI; in short: as §1
[10] = Cytotoxicity against human HL60 cells after 72 hrs by CCK-8 assay; format: functional, cell-based; conditions: HL-60, 72 h; in short: as §1
[11] = Cytotoxicity against human L02 cells after 72 hrs by CCK-8 assay; format: toxicity, cell-based; in short: as §1
[12] = Cytotoxicity against human L02 cells; format: toxicity, cell-based
[13] = Cytotoxicity against human SK-BR-3 cells after 72 hrs by CCK-8 assay; format: functional, cell-based; conditions: SK-BR-3, 72 h; in short: as §1
[14] = Cytotoxicity against human SW480 cells after 72 hrs by CCK-8 assay; format: functional, cell-based; conditions: SW480, 72 h; in short: as §1
[15] = Cytotoxicity against human HepG2 cells after 72 hrs by CCK-8 assay; format: functional, cell-based; conditions: HepG2, 72 h; in short: as §1
[16] = Cytotoxicity against human HCT116 cells after 72 hrs by CCK-8 assay; format: functional, cell-based; conditions: HCT-116, 72 h; in short: as §1
[17] = Cytotoxicity against human Saos2 cells after 72 hrs by CCK-8 assay; format: functional, cell-based; conditions: SAOS-2, 72 h; in short: as §1
[18] = Cytotoxicity against human MDA-MB-231 cells after 72 hrs by CCK-8 assay; format: functional, cell-based; conditions: MDA-MB-231, 72 h; in short: as §1
[19] = Cytotoxicity against human OVCAR3 cells after 72 hrs by CCK-8 assay; format: functional, cell-based; conditions: OVCAR-3, 72 h; in short: as §1

`CN1C(=O)/C(=C/C(=O)OC(C)(C)C)c2ccccc21` gave an inhibition of growth at 20 µM [1] of 87.6%, an inhibition of growth at 20 µM [2] of 86.6% and an inhibition of growth at 20 µM [3] of 87.5%. The inhibition of growth at 20 µM [4] was 77.8%, the inhibition of growth at 20 µM [5] was 57.1% and the inhibition of growth at 20 µM [6] was 94.7%. It also gave an inhibition of growth at 20 µM [7] of 81.9%, an inhibition of growth at 20 µM [8] of 88.4% and an inhibition at 72 h, 20 µM [9] of 61.4%. It also gave an IC50 [10] of 2.76 µM, an IC50 at 72 h [11] of 4.32 µM and an IC50 [12] of 12.2 µM.
`CC(C)(C)OC(=O)/C=C1/C(=O)Nc2ccc(Cl)cc21` showed an inhibition of growth at 20 µM [1] of 87.6%, an inhibition of growth at 20 µM [2] of 87.6% and an inhibition of growth at 20 µM [3] of 89.7%. It also gave an inhibition of growth at 20 µM [4] of 78.5%, an inhibition of growth at 20 µM [5] of 59.4% and an inhibition of growth at 20 µM [6] of 94.9%. For the same compound, the inhibition of growth at 20 µM [7] was 82.3%, the inhibition of growth at 20 µM [8] was 87.1% and the inhibition at 72 h, 20 µM [9] was 63.3%. For the same compound, the IC50 [10] was 3.16 µM, the IC50 at 72 h [11] was 4.72 µM and the IC50 [13] was 6.48 µM. The IC50 [14] was 5.49 µM, the IC50 [15] was 8.99 µM and the IC50 [16] was 5.5 µM. It also gave an IC50 [17] of 6.51 µM, an IC50 [18] of 3.11 µM and an IC50 [19] of 19 µM. For the same compound, the IC50 [12] was 6.18 µM.
`CC(C)(C)OC(=O)/C=C1/C(=O)Nc2c(Cl)cccc21` gave an inhibition of growth at 20 µM [1] of 88.2%, an inhibition of growth at 20 µM [2] of 87.4% and an inhibition of growth at 20 µM [3] of 89.5%. The inhibition of growth at 20 µM [4] was 78%, the inhibition of growth at 20 µM [5] was 59.3% and the inhibition of growth at 20 µM [6] was 93.7%. For the same compound, the inhibition of growth at 20 µM [7] was 82.4%, the inhibition of growth at 20 µM [8] was 88.1% and the inhibition at 72 h, 20 µM [9] was 64%. For the same compound, the IC50 [10] was 6.12 µM and the IC50 at 72 h [11] was 4.8 µM.
`COc1ccc2c(c1)NC(=O)/C2=C/C(=O)OC(C)(C)C` gave an inhibition of growth at 20 µM [1] of 87%, an inhibition of growth at 20 µM [2] of 87.1% and an inhibition of growth at 20 µM [3] of 89.5%. For the same compound, the inhibition of growth at 20 µM [4] was 78.8%, the inhibition of growth at 20 µM [5] was 57.9% and the inhibition of growth at 20 µM [6] was 91.6%. It also gave an inhibition of growth at 20 µM [7] of 83.2%, an inhibition of growth at 20 µM [8] of 88.3% and an inhibition at 72 h, 20 µM [9] of 63.6%. It also gave an IC50 [10] of 9.15 µM and an IC50 at 72 h [11] of 4.34 µM.
